Bioassay records: PubChem, Sanford-Burnham Center for Chemical Genomics
Hits are enriched below; roughly 4.1% of the tested compounds scored in any of these assays.
Mdm2-MdmX inh = inhibitors of human Mdm2/MdmX interaction | O15151+Q00987 | SaOS-2 split-luciferase Mdm2/MdmX complementation, luminescence | inhibition, % at 8 µM | 3% of 330,000 active | AID 485346;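 active = inhibition of at least 50% at 8 µM in the primary screen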
UBC13 polyUb = inhibitors of human UBC13 polyubiquitin chain formation; TR-FRET; inhibition, % at 20 µM; 0.47% of 330,000 active; AID 485273; in the data active = inhibition above about 45%, passing the limit was not always enough
Apaf1 inhib = human Apaf-1 inhibition. O14727. reconstituted apoptosome caspase-3 activity, DEVD-Rh110 fluorescence. inhibition, % at 20 µM. 0.71% of 330,000 active. AID 489030; active = inhibition of at least 40% at 20 µM;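 note: plate controls were DMSO wells for no effect and DEVD-CHO caspase inhibitor wells for full effect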
Target sequence (O14727 whole entry, looked up): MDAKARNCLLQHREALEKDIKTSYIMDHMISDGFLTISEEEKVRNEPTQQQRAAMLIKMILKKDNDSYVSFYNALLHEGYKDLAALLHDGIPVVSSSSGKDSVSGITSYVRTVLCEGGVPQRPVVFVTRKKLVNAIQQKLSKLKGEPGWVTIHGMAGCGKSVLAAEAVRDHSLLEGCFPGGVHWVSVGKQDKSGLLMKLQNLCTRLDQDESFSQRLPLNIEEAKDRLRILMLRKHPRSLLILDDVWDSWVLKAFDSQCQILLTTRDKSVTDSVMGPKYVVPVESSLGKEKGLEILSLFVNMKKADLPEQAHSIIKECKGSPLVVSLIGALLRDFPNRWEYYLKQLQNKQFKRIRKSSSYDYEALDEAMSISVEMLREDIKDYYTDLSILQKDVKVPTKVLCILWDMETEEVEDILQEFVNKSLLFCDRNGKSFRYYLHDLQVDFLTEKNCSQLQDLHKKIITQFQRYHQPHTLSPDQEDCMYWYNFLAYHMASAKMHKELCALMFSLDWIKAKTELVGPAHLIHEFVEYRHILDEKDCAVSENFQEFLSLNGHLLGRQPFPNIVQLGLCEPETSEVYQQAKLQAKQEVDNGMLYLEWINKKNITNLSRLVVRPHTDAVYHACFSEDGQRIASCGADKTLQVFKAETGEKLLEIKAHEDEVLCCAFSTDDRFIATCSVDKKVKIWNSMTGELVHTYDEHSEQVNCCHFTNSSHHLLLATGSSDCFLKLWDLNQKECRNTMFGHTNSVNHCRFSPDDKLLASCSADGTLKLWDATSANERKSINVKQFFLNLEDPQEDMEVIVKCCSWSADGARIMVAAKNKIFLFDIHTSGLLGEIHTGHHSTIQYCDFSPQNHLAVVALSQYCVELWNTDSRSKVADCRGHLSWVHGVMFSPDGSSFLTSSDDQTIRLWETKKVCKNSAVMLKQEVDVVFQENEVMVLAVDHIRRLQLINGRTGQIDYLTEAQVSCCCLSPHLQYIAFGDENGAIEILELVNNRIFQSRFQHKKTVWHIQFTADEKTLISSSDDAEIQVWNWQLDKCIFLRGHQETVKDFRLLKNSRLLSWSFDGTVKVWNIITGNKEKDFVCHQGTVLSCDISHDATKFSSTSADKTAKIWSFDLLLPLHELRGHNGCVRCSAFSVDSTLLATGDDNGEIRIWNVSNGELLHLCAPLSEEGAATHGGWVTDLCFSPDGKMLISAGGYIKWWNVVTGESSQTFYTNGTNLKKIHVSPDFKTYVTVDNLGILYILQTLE
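Assay system – apoptosome proteins · Medium – Hepes buffer, pH 7.5 · Also added – cytochrome c with DEVD-Rh110 · Timing – 30 min compound preincubation, 50 min activation, room temperature · Detection – Rh110 fluorescence, excitation 480 nm, emission 540 nm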
CHOP UPR activ = activators of apoptotic arm of unfolded protein response (CHOP). 0.34% of 330,000 active. CHO-CHOP luciferase reporter, UPR activation, luminescence; percent of tunicamycin response over DMSO baseline. activation, % at 10 µM;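 active = at 10 µM dose, activation of 40% or more, normalized to positive control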;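 note: 100% = tunicamycin at 10 µg/mL and 0% = DMSO alone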
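System: CHO-CHOP luciferase reporter cell line; amount: 500 cells/well; buffer or medium: F12 medium containing 10% fetal bovine serum; incubation: 6 h compound exposure at 37 °C after overnight seeding; measured by: luciferase luminescence after 10 min with Steady-Glo reagent; evaluation: % reporter activation, DMSO baseline versus tunicamycin full activation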
UPR XBP1 act = activators of adaptive arm of unfolded protein response (XBP1) | CHO-XBP1 luciferase reporter, IRE1-XBP1 UPR activation, luminescence; percent of tunicamycin response, DMSO as zero | activation, % at 20 µM | 0.33% of 330,000 active | AID 463104;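 active = versus positive control, 20 µM dose yields 30% or more activation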;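 note: 100% = tunicamycin at 10 µg/mL and 0% = DMSO only wells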
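Material: IRE1-XBP1 luciferase reporter CHO line / Quantity: one thousand reporter cells per well / Buffer or medium: F12 with 10% serum / Compound: 20 µM single concentration, DMSO 1% / Times: 6 h treatment, 37 °C / Detection: Steady-Glo luciferase glow luminescence, 10 min after reagent addition / Benchmarks: tunicamycin high, DMSO low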
Apaf-1 inh conf = confirmation of Apaf-1 inhibitors; shares compounds with Apaf1 inhib; AID 504614; reconstituted apoptosome, caspase-3 DEVD-Rh110 fluorescence; inhibition, % at 20 µM; 25% of 1,800 active;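 active = mean inhibition of at least 40% at 20 µM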;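 note: plate controls were DMSO wells for no effect and DEVD-CHO caspase inhibitor control wells for full effect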
Rh110 quench = counter-screen for Apaf-1 inhibitors: fluorescence interference; Rh110 fluorescence interference, quenched caspase reaction; shares compounds with Apaf1 inhib; activation (fluorescence interference), % at 20 µM; 1,800 tested, under 10 active;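 active = signal rise of 40% or more at 20 µM, treated as a fluorescence artifact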
Fluor interf inh = shows fluorescence interference in the Apaf-1 inhibitor assay format; shares compounds with Apaf1 inhib; fluorescence interference counterscreen, Apaf-1 assay format; IC50, µM; 460 tested, under 10 active; AID 588538; call rule not given here
Numbers without * were called inactive; nt = not tested or not shown; ! = repeats disagree.

SMILES | Mdm2-MdmX inh | UBC13 polyUb | Apaf1 inhib | CHOP UPR activ | UPR XBP1 act | Apaf-1 inh conf | Rh110 quench | others
CCCCC[n+]1ccn(C2=C([O-])c3ccccc3C(=O)/C2=N\S(=O)(=O)c2ccccc2)c1 | 18 | -91 | 53* | 0 | 0 | 62* | 8 | Fluor interf inh=>100
Cc1cc(C)cc(OCC(=O)Nc2ccc(N3CCCC3)cc2)c1 | 15 | 18 | 41* | -2 | -1 | 21 | 7
CSc1ccc(/C=N/NC(=O)CNc2ccc3ccccc3c2)cc1 | 19 | -10 | 11 | -1 | 0 | nt | nt
CCOc1ccc(C2CC(c3ccc(F)cc3)n3ncnc3N2)cc1 (stereo unspecified) | 17 | 6 | 0 | 1 | -2 | nt | nt
CSc1ccc(CN(C)C(=O)CSCC(=O)Nc2cc(C)on2)cc1 | -17 | 14 | 48* | -2 | -5 | 36 | -2
O=C(/C=C/c1ccc(F)cc1)NC(=S)N1CCCCC1c1cccnc1 (stereo unspecified) | 5 | -6 | -4 | 1 | -1 | nt | nt
CSc1nnc(-c2sccc2OCc2ccc(C)cc2)n1C | -10 | 7 | -4 | -1 | 3 | nt | nt
N#Cc1ccc(-c2cccnc2)nc1SCC(=O)Nc1sc2c(c1C#N)CCC2 | 10 | 13 | -4 | 0 | 10 | nt | nt
Cn1c(Cc2ccccc2)n[nH]c1=S | -8 | 9 | 42* | -1 | -4 | 2 | 2
CC1CCN(C2=C(NS(=O)(=O)c3ccccc3)C(=O)c3ccccc3C2=O)CC1 | -30 | -62 | 60* | 4 | -1 | 34 | 6
CCNC(=O)Oc1ccc[nH]c1=O | 14 | -38 | 42* | 1 | 0 | 3 | 1
COCCCNC(=O)c1c(N)n(/N=C/c2cccnc2)c2nc3ccccc3nc12 | -4 | 25 | 13 | 5 | 4 | nt | nt
C/C(=N\O)C(=O)NCCN(C)C | 17 | 2 | -16 | 0 | 0 | nt | nt
CC1=NN(c2ccc(C)c(C)c2)C(=O)/C1=C/c1ccc2c(c1)n(C)c(=O)n2C | 21 | -26 | 94* | 1 | -2 | 13 | 5
CC(=O)N(/N=C1\Sc2ccccc2C1=O)c1cccc(C)c1 | -61 | -53 | 86* | 6 | 7 | 85* | 5 | Fluor interf inh=>100
CC(=O)NC12CC3CC(C1)CC(C(=O)N1CCN(S(=O)(=O)c4ccc(C(C)C)cc4)CC1)(C3)C2 | -3 | -1 | 4 | 1 | 7 | nt | nt
COc1cc(OC)c2c(-c3ccccc3)cc(=O)oc2c1C(CC(=O)N1CCCC1)c1ccc2c(c1)OCO2 (stereo unspecified) | -3 | -2 | 33 | 1 | 29 | nt | nt
CCOCc1c(C(=O)NCC(c2ccco2)N2CCCC2)oc2ccccc12 (stereo unspecified) | 3 | 9 | -10 | 1 | 0 | nt | nt
COc1ccccc1NC(=O)CCS(=O)(=O)c1cc2c(cc1Cl)NC(=O)CO2 | 17 | 4 | -4 | 2 | -5 | nt | nt
CC(=O)c1cccc(NC(=O)CSc2ccc(-c3ccco3)nn2)c1 | 26 | -5 | 45* | 0 | -1 | 7 | 6
CCCCCCc1cc2cc(S(=O)(=O)c3ccc(C)cc3)c(=O)oc2cc1O | 32 | -14 | 5 | 3 | -4 | nt | nt
CC1OC(Nc2cccc3ccccc23)C(O)C(O)C1O (stereo unspecified) | 24 | -68 | 96* | 3 | 11 | 64* | 2 | Fluor interf inh=>100
CCOC(=O)c1ccc2nc(NC(=O)C(C)C)sc2c1 | -88 | 3 | 7 | 9 | -1 | nt | nt
CCCN(CC(=O)Nc1ccccc1C)C(=O)C1CCCN(C(=O)c2ccc(Cl)cc2)C1 (stereo unspecified) | 17 | 36 | 48* | 0 | -2 | 32 | -4
OCCNC(=S)Nc1ccc2nsnc2c1 | 0 | -47 | 97* | -1 | -2 | 13 | 4
SMILES | Mdm2-MdmX inh | UBC13 polyUb | Apaf1 inhib | CHOP UPR activ | UPR XBP1 act | Apaf-1 inh conf | Rh110 quench | others
CN(C(=O)C1CCC(=O)N(CCCN2CCCC2=O)C1)C(C1CC1)C1CC1 (stereo unspecified) | -7 | 0 | -5 | 0 | -4 | nt | nt
COc1ccc(N/C=C/C(=O)c2ccc(OC)c(OC)c2)cc1 | 29 | -2 | 3 | 6 | 2 | nt | nt
COc1ccc(N)cc1-n1c(C)ccc1C | 11 | -27 | 84* | 2 | 6 | 24 | -2
Cc1ccc(-n2c(=O)[nH]cc(C(=O)Nc3ccc4c(c3)OCO4)c2=O)cc1C | 5 | -9 | 4 | 1 | -1 | nt | nt
COc1ccc(C(CNC(=O)c2cccc(NS(=O)(=O)c3ccccc3)c2)N(C)C)cc1 (stereo unspecified) | 12 | 0 | 3 | 4 | -2 | nt | nt
Cc1ccc(-n2nc3ccc(N)cc3n2)cc1Cl | -63 | -4 | 96* | 4 | 0 | 47* | 2 | Fluor interf inh=>100
O=C(N/N=C/c1ccc(OC(=O)c2cccs2)cc1)c1ccc(F)cc1 | 22 | 5 | -10 | 0 | 3 | nt | nt
Cc1ccccc1N=Cc1cccc(O)c1O | -24 | -12 | 74* | 0 | -3 | 9 | 4
Cc1cc(C)n(CC(=O)NNC(=O)COc2ccc(Br)cc2F)n1 | 1 | 16 | -10 | 0 | 0 | nt | nt
CC1=NN(c2ccccc2)C(=O)/C1=C\c1ccc(Br)s1 | -4 | -8 | 96* | 2 | -1 | 38 | 1
Cc1ccc(S(=O)(=O)NC(=O)Nc2ccc(N(C)C)cc2)cc1 | 32 | -45 | 57* | 1 | -3 | 23 | 2
CCCC(=O)OCCNc1cc(SCc2ccco2)c2nonc2c1[N+](=O)[O-] | 40 | -38 | 57* | -4 | -4 | -1 | 0
O=C(Cc1cc(=O)[nH][nH]1)N/N=C/C(Cl)=C/c1ccccc1 | 1 | 10 | 49*! | 0 | 6 | 20 | 3
O=S(=O)(NCC(c1ccccc1)N1CCNCC1)c1ccc(Cl)cc1 (stereo unspecified) | 28 | 23 | 43* | 4 | 3 | 13 | 12
COc1cc2cc(NC(C)=O)cc(NCc3ccccc3)c2cc1OC | 20 | -30 | 88* | 1 | -5 | 40 | 0 | Fluor interf inh=>100
Cc1ccc(/C=N/NC(=O)C(C)NC(=O)c2ccccc2)cc1 (stereo unspecified) | 32 | 2 | 41* | 2 | -1 | 8 | -6
COc1cc(/C=C2/NC(=O)N(Cc3ccccc3F)C2=O)cc(OC)c1OC | 1 | -15 | 15 | 3 | 0 | nt | nt
COc1cccc2c1[C@@H]1CN(CCCCn3c(=O)[nH]c4c(sc5ncc(-c6ccccc6)nc54)c3=O)C[C@@H]1CO2 | 39 | 30 | 48* | 7 | -7 | 22 | 11
Nc1ccc2nc3c(c(Cl)c2c1)CCCC3 | 45 | -2 | 64* | 4 | 14 | 23 | 2
COc1ccc(/C=C2\CC/C(=C\c3ccc(OC)c(OC)c3)C2=O)cc1OC | 20 | 13 | 20 | 3 | 0 | nt | nt
